Screens from PubChem.
TRPC4 PAM: TRPC4 (mouse) allosteric potentiation | AID 2227 | 0.42% of 310,000 active | B-score at 10 µM | HEK293 TRPC4beta/mu-opioid, DAMGO EC20, Fluo-4 Ca2+ flux; hits give high values;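 active = B-score of calcium response area above 5 SD of library B-scores, with initial fluorescence ratio within 5 SD of library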;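 also: B-score of integrated fluorescence ratio over time as area under calcium response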
TRPC4 act: activators of mouse TRPC4 channel; 0.49% of 310,000 active; HEK293 TRPC4beta/mu-opioid, Fluo4 calcium fluorescence; hits give high values; Q9QUQ5; B-score at 10 µM;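 active = B-score above 5 SD of library B-scores, and initial fluorescence ratio not above library mean plus 5 SD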;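 also: positive B-score marks a calcium rise read as TRPC4 activation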
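Assay system: HEK293 stable line with TRPC4beta plus mu-opioid receptor. Times: dye 45 min RT, read 110 s. Measured by: kinetic Fluo4 calcium fluorescence. Measure: B score of integrated ratio. Controls: assay buffer as low control, maximal DAMGO as high control.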
TRPC6 inh: inhibitors of mouse TRPC6 channel; B-score at 10 µM; AID 2553; 1.1% of 310,000 active; HEK293-TRPC6, membrane potential dye, ACh-evoked depolarization; hits give low values;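 active = B-score under library mean minus 3 SD, initial fluorescence not abnormally high, positive integrated signal ratio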;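 also: B-score derived from integrated fluorescence ratio over the kinetic read; more negative B-score means stronger inhibition of depolarization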
Target sequence (Q61143 whole entry, looked up): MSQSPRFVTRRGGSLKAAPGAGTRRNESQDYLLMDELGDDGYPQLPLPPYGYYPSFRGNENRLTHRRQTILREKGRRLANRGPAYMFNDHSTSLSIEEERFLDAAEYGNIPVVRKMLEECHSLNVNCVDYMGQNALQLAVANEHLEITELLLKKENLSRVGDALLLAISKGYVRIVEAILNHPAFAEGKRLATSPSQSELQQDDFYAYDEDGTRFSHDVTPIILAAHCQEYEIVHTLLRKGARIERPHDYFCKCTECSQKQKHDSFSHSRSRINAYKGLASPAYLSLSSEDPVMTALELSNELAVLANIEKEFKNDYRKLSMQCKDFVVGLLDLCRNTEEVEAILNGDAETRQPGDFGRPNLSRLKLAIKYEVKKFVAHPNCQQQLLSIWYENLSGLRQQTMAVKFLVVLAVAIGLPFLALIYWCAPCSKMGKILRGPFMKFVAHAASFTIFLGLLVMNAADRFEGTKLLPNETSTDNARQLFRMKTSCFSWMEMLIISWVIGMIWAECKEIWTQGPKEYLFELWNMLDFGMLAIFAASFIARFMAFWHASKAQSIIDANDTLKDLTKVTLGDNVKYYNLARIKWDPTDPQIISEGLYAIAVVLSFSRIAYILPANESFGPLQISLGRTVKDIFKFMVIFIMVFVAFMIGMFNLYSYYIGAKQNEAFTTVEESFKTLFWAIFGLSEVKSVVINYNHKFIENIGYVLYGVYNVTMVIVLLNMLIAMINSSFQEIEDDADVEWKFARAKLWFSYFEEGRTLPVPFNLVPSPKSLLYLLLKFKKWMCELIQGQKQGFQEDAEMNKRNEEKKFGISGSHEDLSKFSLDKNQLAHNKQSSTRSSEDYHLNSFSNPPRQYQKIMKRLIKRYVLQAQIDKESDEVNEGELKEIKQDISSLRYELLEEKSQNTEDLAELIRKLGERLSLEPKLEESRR
TRPC4 block: blocks the mouse TRPC4 cation channel; Q9QUQ5; HEK293 TRPC4beta/mu-opioid, DAMGO-evoked Fluo4 calcium flux; hits give low values; B-score at 10 µM; 0.39% of 300,000 active;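 active = B-score over 3 SD under the library average, no early fluorescence shift, positive overall ratio signal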
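System: stable TRPC4beta/mu-opioid receptor HEK293 cells; Dosing: single-point compound dosing; Measured by: Fluo4 Ca2+ flux fluorescence; Read-out basis: per-well B score of integrated baseline-normalized Fluo4 ratio.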
TRPC6 activator: activators of mouse TRPC6 channel. HEK293-TRPC6 membrane potential dye fluorescence; hits give high values. B-score at 10 µM. 0.13% of 310,000 active. AID 2550;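 active = B-score of the integrated fluorescence ratio above library mean plus 3 SD, and starting fluorescence ratio within library mean plus 5 SD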;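 also: higher score means more depolarization so channel activation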
TRPC4 spec 2: second check of whether TRPC6 inhibitors also affect mouse TRPC4. 42% of 920 active. shares compounds with TRPC6 inh. AID 2776. HEK293 TRPC4/MOR, membrane potential dye fluorescence; channel activated by saturating DAMGO dose. inhibition, % at 10 µM;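 active = compounds whose fluorescence signal differed from control wells by over 3 SD, either direction, in both duplicate plates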
TRPC4 spec: selectivity of TRPC6 inhibitors: effect on mouse TRPC4. shares compounds with TRPC6 inh. HEK293 TRPC4/mu-opioid, membrane potential fluorescence. activity change, negative = inhibition, % at 10 µM. 61% of 920 active;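 active = rise or fall in signal beyond 3 SD of buffer-only wells in both replicate plates, either sign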;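 also: integrated kinetic ratio of fluorescence range over baseline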
HEK293 MPD ctr 2-1: parental HEK293 nonspecific activity of TRPC6 inhibitors, second screen; shares compounds with TRPC6 inh; parental HEK293 membrane potential dye fluorescence; maximal acetylcholine challenge after compound addition; signal change vs control, % at 10 µM; 31% of 920 active; AID 2779;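 active = membrane potential signal moving either way by over 3 SD of the maximum-effect control, in both duplicate plates, meaning non-specific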
HEK293 MPD ctr-1: parental HEK293 nonspecific activity of TRPC6 inhibitors. shares compounds with TRPC6 inh. parental HEK293 membrane potential dye fluorescence. membrane potential signal change, % at 10 µM. 60% of 920 active;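 active = membrane potential signal shifting up or down by more than 3 SD of buffer-only wells, on both duplicate plates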
HEK293 MPD ctr-2: parental HEK293 nonspecific activity of TRPC6 modulators; shares compounds with TRPC6 inh; membrane potential dye fluorescence; membrane potential signal change, % at 10 µM; 51% of 2,400 active; AID 488924;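 active = membrane potential signal moves up or down beyond 5 SD from buffer-only wells, on both duplicate plates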
HEK293 MPD ctr 2-2: parental HEK293 nonspecific activity of TRPC6 modulators, second screen | shares compounds with TRPC6 inh | AID 488926 | 14% of 2,400 active | membrane potential dye fluorescence; after compound, maximal acetylcholine stimulation | inhibition, % at 10 µM;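 active = membrane potential signal drops by more than 5 SD from the mean control signal, in both duplicate plates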;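 also: plate controls were acetylcholine ECmax control wells for no effect and buffer only wells for full effect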
TRPC4 ctr mod: selectivity of TRPC6 modulators against mouse TRPC4. AID 488927. percent change from control (negative = decrease, positive = increase), % at 10 µM. 69% of 2,400 active. shares compounds with TRPC6 inh. HEK293 TRPC4/mu-opioid, membrane potential fluorescence;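 active = membrane potential signal moved up or down beyond 5 SD of buffer control wells, in both duplicate plates, actives on both sides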;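 also: plate controls were assay buffer wells for no effect and DAMGO maximal-effect wells for full effect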
TRPC4/MOR inh 2: mouse TRPC4 off-target activity of TRPC6 modulators, second screen; shares compounds with TRPC6 inh; HEK293 TRPC4/mu-opioid, membrane potential dye fluorescence; stimulated with maximal-effect DAMGO; inhibition, % at 10 µM; 55% of 2,400 active;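 active = drop in membrane potential signal beyond 5 SD of the control wells in both duplicate plates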;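 also: TRPC4 counter screen for TRPC6 hits run under conditions tuned for TRPC6 not TRPC4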
TRPC6 block conf: mouse TRPC6 inhibitor confirmation; shares compounds with TRPC6 inh; HEK293-TRPC6, membrane potential dye, ACh-evoked depolarization; inhibition, % at 10 µM; 43% of 3,300 active;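 active = fluorescence ratio falls more than 5 SD below the full-stimulation control mean, in both duplicate runs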;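 also: integrated fluorescence ratio of peak minus minimum over baseline after agonist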
TRPC6 act confirm: mouse TRPC6 activator confirmation | HEK293-TRPC6 membrane potential dye fluorescence, FDSS | activation, % at 10 µM | shares compounds with TRPC6 inh | AID 488961 | 11% of 2,800 active;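 active = ratio signal rise beyond 5 SD above unstimulated control wells' mean, seen in both duplicate runs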;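 also: plate controls were buffer EC0 wells for no effect and acetylcholine ECmax response for full effect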
* hit, by the source's call. Only some compounds are listed: those with a hit (about 2.3% of all), similar ones and a draw of the others.

Results for CCN(CC)S(=O)(=O)c1ccc(N2CCCCC2)c(NC(=O)c2ccncc2)c1 ?
TRPC4 PAM: inactive; TRPC4 act: inactive; TRPC6 inh: -6.6*; TRPC4 block: inactive; TRPC6 activator: inactive; TRPC4 spec 2: inactive; TRPC4 spec: 10%*; HEK293 MPD ctr 2-1: inactive; HEK293 MPD ctr-1: 6.7%*; TRPC6 block conf: inactive

How did N#Cc1cccc2c1-c1ccccc1/C2=N/NC(N)=S do in these assays?
TRPC4 PAM: inactive; TRPC4 act: inactive; TRPC6 inh: inactive; TRPC4 block: inactive; TRPC6 activator: inactive

How did NS(=O)(=O)c1ccc(CCNCc2cc(Cl)ccc2OCc2ccccc2)cc1 do in these assays?
TRPC4 PAM: inactive; TRPC4 act: inactive; TRPC6 inh: inactive; TRPC4 block: inactive; TRPC6 activator: inactive

What do the screens show for `CC1(C)c2[nH]c3ccccc3c2C[C@H]2C(=O)N(Cc3ccc(F)cc3)C(=O)N21`?
TRPC4 PAM: inactive; TRPC4 act: inactive; TRPC6 inh: -5.5*; TRPC4 block: inactive; TRPC6 activator: inactive; HEK293 MPD ctr-2: inactive; HEK293 MPD ctr 2-2: inactive; TRPC4 ctr mod: -9.0%*; TRPC4/MOR inh 2: inactive; TRPC6 block conf: inactive; TRPC6 act confirm: inactive

How did Cc1ccc(F)cc1CNC(=O)C1CCC(=O)N(CC2CCCCC2)C1 (stereo not drawn) do in these assays?
TRPC4 PAM: inactive; TRPC4 act: inactive; TRPC6 inh: inactive; TRPC4 block: inactive; TRPC6 activator: inactive

Results for CCOc1ccc(N(CC(=O)NC(C)(C)C)C(=O)CCC(=O)Nc2nccs2)cc1 ?
TRPC4 PAM: inactive; TRPC4 act: inactive; TRPC6 inh: inactive; TRPC4 block: inactive; TRPC6 activator: inactive

How did CC(C)OCCCN1CN(S(=O)(=O)c2ccc(Cl)cc2)c2nc3ccccc3nc21 do in these assays?
TRPC4 PAM: inactive; TRPC4 act: inactive; TRPC6 inh: inactive; TRPC4 block: inactive; TRPC6 activator: inactive

How did CCC(C)(C)c1ccc(OCCCC[n+]2cccc(C)c2)c(C(C)(C)CC)c1 do in these assays?
TRPC4 PAM: inactive; TRPC4 act: inactive; TRPC6 inh: inactive; TRPC4 block: inactive; TRPC6 activator: inactive

What do the screens show for `COc1ccc(C(=O)NC(=S)N(CCC(C)C)c2c(N)n(Cc3ccccc3)c(=O)[nH]c2=O)cc1`?
TRPC4 PAM: inactive; TRPC4 act: inactive; TRPC6 inh: -5.5*; TRPC4 block: inactive; TRPC6 activator: inactive; HEK293 MPD ctr-2: inactive; HEK293 MPD ctr 2-2: inactive; TRPC4 ctr mod: inactive; TRPC4/MOR inh 2: inactive; TRPC6 block conf: inactive; TRPC6 act confirm: inactive

What do the screens show for `CN(C)CC/C=C1/c2cc(F)ccc2Sc2ccc(Cl)cc21`?
TRPC4 PAM: inactive; TRPC4 act: inactive; TRPC6 inh: -5.3*; TRPC4 block: inactive; TRPC6 activator: inactive; HEK293 MPD ctr-2: inactive; HEK293 MPD ctr 2-2: inactive; TRPC4 ctr mod: 9.5%*; TRPC4/MOR inh 2: 58%*; TRPC6 block conf: inactive; TRPC6 act confirm: inactive

Results for O=C(CCc1ccccc1)NC1CCCc2ccccc21 (stereo not drawn) ?
TRPC4 PAM: inactive; TRPC4 act: inactive; TRPC6 inh: -7.5*; TRPC4 block: inactive; TRPC6 activator: inactive; TRPC4 spec 2: inactive; TRPC4 spec: 6.5%*; HEK293 MPD ctr 2-1: inactive; HEK293 MPD ctr-1: 5.4%*; TRPC6 block conf: inactive; TRPC6 act confirm: inactive

How did O=C(CCN1CCOCC1)N1c2ccccc2Sc2ccc(Cl)cc21 do in these assays?
TRPC4 PAM: inactive; TRPC4 act: inactive; TRPC6 inh: -5.2*; TRPC4 block: inactive; TRPC6 activator: inactive; HEK293 MPD ctr-2: inactive; HEK293 MPD ctr 2-2: 75%*; TRPC4 ctr mod: 14%*; TRPC4/MOR inh 2: inactive; TRPC6 block conf: 50%*

What do the screens show for `COc1ccc(/C=N/NC(=O)c2nn(-c3ccccc3)c(=O)c3c(N)scc23)cc1`?
TRPC4 PAM: inactive; TRPC4 act: inactive; TRPC6 inh: inactive; TRPC4 block: inactive; TRPC6 activator: inactive

What do the screens show for `CCN(CC)CCOC(=O)C1(c2ccccc2)CCCC1`?
TRPC4 PAM: inactive; TRPC4 act: inactive; TRPC6 inh: -9.2*; TRPC4 block: inactive; TRPC6 activator: inactive; TRPC4 spec 2: inactive; TRPC4 spec: 16%*; HEK293 MPD ctr 2-1: -2.5%*; HEK293 MPD ctr-1: 15%*; TRPC6 block conf: 74%*

Results for COc1ccc(-c2nc(CSCC(=O)NC3CC3)c(C)o2)cc1OC ?
TRPC4 PAM: inactive; TRPC4 act: inactive; TRPC6 inh: inactive; TRPC4 block: inactive; TRPC6 activator: inactive

Results for CN(C)CCCNc1nc(-c2ccccc2)nc2ccccc12 ?
TRPC4 PAM: inactive; TRPC4 act: inactive; TRPC6 inh: -7.7*; TRPC4 block: inactive; TRPC6 activator: inactive; TRPC4 spec 2: 40%*; TRPC4 spec: -27%*; HEK293 MPD ctr 2-1: inactive; HEK293 MPD ctr-1: -347%*; TRPC6 block conf: 65%*; TRPC6 act confirm: inactive
